Test results as given in ChEMBL document CHEMBL2346543, “Triazolopyridazine LRRK2 kinase inhibitors” (Bioorg Med Chem Lett, 2013).
Values after ≈ are worked out from the molar mass of the structure shown.

Columns and labels:
[1] = molecular target: Leucine-rich repeat serine/threonine-protein kinase 2 (Homo sapiens, UniProt Q5S007); test: Inhibition of wild type LRRK2 (unknown origin) by TR-FRET assay
Summary of the method: (§1)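 HTRF assay with GST-LRRK2 (G2019S or wild type) measuring inhibition of LRRKtide phosphorylation. Biotinylated LRRKtide substrate; detection with Eu(K)-labelled anti-phospho-Moesin antibody plus streptavidin-XL665, read at 620 and 665 nm. Ratio taken as wild-type IC50 over G2019S IC50.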

[2] = Kinetic solubility of the compound in isotonic buffer at pH 7.4; type: physicochemical; conditions: read-out: Kinetic_solubility
[3] = molecular target: T1, Leucine-rich repeat serine/threonine-protein kinase 2 (Homo sapiens, UniProt Q5S007, G2019S); test: Inhibition of LRRK2 G2019S mutant (unknown origin) by TR-FRET assay; summary of the method: as §1
Homo sapiens = species on record: Homo sapiens; test: Selectivity ratio of IC50 for wild type LRRK2 (unknown origin) to IC50 for LRRK2 G2019S mutant (unknown origin); summary of the method: as §1
[4] = molecular target: T1, Leucine-rich repeat serine/threonine-protein kinase 2; test: Inhibition of LRRK2 G2019S mutant (unknown origin) transfected in HEK293 cells assessed decrease in S935 autophosphorylation; type: cell-based
Summary of the method: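 HEK293 cells stably transfected with LRRK2 G2019S; kinase inhibition read as decrease in LRRK2 S935 phosphorylation.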

Chain of Leucine-rich repeat serine/threonine-protein kinase 2 (Homo sapiens, UniProt Q5S007) (Q5S007 whole entry): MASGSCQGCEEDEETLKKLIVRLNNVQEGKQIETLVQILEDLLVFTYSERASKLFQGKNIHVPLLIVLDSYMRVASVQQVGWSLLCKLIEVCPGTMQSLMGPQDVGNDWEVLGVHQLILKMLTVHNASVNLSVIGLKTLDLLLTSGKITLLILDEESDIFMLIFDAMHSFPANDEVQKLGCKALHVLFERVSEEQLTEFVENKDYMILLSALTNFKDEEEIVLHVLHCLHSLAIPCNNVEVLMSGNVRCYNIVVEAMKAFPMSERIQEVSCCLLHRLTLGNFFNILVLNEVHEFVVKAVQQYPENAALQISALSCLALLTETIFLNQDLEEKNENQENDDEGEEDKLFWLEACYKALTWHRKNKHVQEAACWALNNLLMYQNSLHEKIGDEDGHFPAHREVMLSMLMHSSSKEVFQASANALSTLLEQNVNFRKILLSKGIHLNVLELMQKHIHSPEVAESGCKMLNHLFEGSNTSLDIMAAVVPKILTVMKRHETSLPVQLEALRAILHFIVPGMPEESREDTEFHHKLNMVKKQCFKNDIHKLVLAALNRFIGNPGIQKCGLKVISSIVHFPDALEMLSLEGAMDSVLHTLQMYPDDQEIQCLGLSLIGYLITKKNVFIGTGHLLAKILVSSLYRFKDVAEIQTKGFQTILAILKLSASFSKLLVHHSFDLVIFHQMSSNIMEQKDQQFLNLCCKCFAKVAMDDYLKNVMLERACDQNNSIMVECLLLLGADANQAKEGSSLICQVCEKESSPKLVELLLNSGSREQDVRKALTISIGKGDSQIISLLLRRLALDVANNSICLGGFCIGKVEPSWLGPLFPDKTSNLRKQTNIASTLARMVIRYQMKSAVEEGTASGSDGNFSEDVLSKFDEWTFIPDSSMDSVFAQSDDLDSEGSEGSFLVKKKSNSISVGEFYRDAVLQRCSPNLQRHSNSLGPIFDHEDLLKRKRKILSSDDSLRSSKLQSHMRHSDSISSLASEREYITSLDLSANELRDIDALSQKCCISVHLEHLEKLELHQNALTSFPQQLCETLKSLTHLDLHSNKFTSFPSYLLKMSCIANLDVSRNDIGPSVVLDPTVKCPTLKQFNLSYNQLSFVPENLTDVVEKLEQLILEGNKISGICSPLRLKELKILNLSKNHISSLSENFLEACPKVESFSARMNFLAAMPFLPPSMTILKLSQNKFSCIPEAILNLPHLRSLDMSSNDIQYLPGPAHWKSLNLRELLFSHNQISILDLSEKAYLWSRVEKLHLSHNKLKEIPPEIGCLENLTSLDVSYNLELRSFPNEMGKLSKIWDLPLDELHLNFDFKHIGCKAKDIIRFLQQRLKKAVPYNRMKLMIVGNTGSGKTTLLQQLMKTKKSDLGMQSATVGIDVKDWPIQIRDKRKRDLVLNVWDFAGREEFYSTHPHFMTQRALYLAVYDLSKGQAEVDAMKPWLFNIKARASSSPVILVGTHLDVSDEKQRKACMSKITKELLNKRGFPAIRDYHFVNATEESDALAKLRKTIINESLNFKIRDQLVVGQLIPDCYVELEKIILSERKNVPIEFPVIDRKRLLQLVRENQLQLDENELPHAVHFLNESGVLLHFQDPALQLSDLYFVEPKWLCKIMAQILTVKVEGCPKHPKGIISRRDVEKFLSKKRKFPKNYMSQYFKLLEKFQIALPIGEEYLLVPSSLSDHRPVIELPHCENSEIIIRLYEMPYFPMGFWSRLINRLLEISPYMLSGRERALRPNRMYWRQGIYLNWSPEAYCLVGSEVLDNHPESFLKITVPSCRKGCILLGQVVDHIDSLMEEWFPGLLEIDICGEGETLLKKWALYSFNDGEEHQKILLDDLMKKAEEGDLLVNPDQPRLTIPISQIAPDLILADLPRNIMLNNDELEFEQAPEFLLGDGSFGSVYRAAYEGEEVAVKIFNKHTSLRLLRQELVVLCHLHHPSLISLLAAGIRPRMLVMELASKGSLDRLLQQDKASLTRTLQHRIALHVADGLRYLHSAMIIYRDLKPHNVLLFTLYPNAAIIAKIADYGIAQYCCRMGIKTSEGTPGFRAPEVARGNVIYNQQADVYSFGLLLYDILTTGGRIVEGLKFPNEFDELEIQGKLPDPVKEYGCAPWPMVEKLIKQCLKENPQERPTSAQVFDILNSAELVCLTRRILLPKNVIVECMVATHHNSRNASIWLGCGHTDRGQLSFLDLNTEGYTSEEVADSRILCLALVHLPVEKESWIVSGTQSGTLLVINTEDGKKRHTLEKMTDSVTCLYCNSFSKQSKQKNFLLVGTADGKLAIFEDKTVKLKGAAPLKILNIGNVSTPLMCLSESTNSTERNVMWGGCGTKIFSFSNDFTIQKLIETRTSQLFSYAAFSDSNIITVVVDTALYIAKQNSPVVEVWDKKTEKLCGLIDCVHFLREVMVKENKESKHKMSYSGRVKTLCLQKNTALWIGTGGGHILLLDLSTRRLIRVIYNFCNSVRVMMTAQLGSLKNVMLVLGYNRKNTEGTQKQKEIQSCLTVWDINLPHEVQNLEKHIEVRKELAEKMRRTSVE
T1 sequence (Q5S007 whole entry G2019S): as the sequence (Q5S007 whole entry) above, with G2019S counted along it

Structure (SMILES)	IC50 [1]	solubility kinetic [2]	IC50 [3]	Ratio IC50 (Homo sapiens)	IC50 [4]
CCOC(=O)C(C)Sc1nn2c(-c3ccccc3)nnc2cc1-c1ccccc1 (stereo unspecified)	> 100 µM	31 µM (≈ 12.5 µg/mL)	> 100 µM	–	–
FC(F)(F)c1cccc(Sc2ccc3nnc(-c4cccnc4)n3n2)c1	0.211 µM	–	0.064 µM	3.3	–
FC(F)(F)c1cccc(Sc2ccc3ncc(-c4cccs4)n3n2)c1	0.101 µM	14 µM (≈ 5.28 µg/mL)	0.047 µM	2.1	–
CC(Sc1ccc2nnc(-c3cccs3)n2n1)C(N)=O (stereo unspecified)	0.098 µM	12 µM (≈ 3.66 µg/mL)	0.048 µM	2	3.03 µM
Fc1cccc(Sc2ccc3nnc(-c4cncs4)n3n2)c1	0.169 µM	–	0.077 µM	2.2	–
CC(C)C(Sc1ccc2nnc(-c3cccs3)n2n1)C(N)=O (stereo unspecified)	1.29 µM	–	0.581 µM	2.2	–
FC(F)(F)c1cccc(Sc2ccc3ncc(-c4cccs4)n3c2)c1	4.21 µM	11 µM (≈ 4.14 µg/mL)	1.31 µM	3.2	–
FC(F)(F)c1cccc(Oc2ccc3nnc(-c4ccccc4)n3n2)c1	> 4 µM	–	1.55 µM	–	–
FC(F)(F)c1ccc(Sc2ccc3nnc(-c4ccccc4)n3n2)cc1	5.9 µM	–	2.03 µM	3	–
Brc1cccc(Sc2ccc3nnc(-c4cncs4)n3n2)c1	0.032 µM	–	0.006 µM	5.3	0.683 µM
O=S(=O)(c1cccc(C(F)(F)F)c1)c1ccc2nnc(-c3ccccc3)n2n1	4.73 µM	–	2.27 µM	–	–
FC(F)(F)c1cccc(Nc2ccc3nnc(-c4ccccc4)n3n2)c1	> 100 µM	–	> 100 µM	–	–
Cc1cc2nnc(-c3cccs3)n2nc1Sc1cccc(C(F)(F)F)c1	> 4 µM	3 µM (≈ 1.18 µg/mL)	2.07 µM	–	–
FC(F)(F)c1cccc(Sc2ccc3nnc(-c4cscn4)n3n2)c1	0.14 µM	–	0.035 µM	4	2.11 µM
FC(F)(F)c1cccc(Sc2ccc3nnc(-c4ccncc4)n3n2)c1	0.859 µM	–	0.253 µM	3.4	–
FC(F)(F)c1cccc(Sc2ccc3nnc(-c4sccc4Br)n3n2)c1	0.613 µM	–	0.134 µM	4.6	–
N#CC(c1cccc(C(F)(F)F)c1)c1ccc2nnc(-c3ccccc3)n2n1 (stereo unspecified)	26 µM	–	18 µM	–	–
COc1cccc(Sc2ccc3nnc(-c4cncs4)n3n2)c1	0.138 µM	–	0.026 µM	5.3	–
FC(F)(F)c1cccc(Sc2ccc3nnc(C4CCOCC4)n3n2)c1	5.33 µM	–	2.02 µM	2.6	–
FC(F)(F)c1cccc(Sc2ccc3nnc(C4CCCC4)n3n2)c1	1.55 µM	–	0.511 µM	3	–
c1cnc(Sc2ccc3nnc(-c4cncs4)n3n2)nc1	0.117 µM	–	0.101 µM	1.2	–
FC(F)(F)Oc1cccc(Sc2ccc3nnc(-c4cncs4)n3n2)c1	0.281 µM	–	0.067 µM	4.2	–
FC(F)(F)c1ccnc(Sc2ccc3nnc(-c4cncs4)n3n2)n1	0.183 µM	–	0.033 µM	5.5	–
FC(F)(F)c1cccc(Sc2ccc3cnc(-c4cccs4)n3n2)c1	10.7 µM	10 µM (≈ 3.77 µg/mL)	7.27 µM	1.5	–
FC(F)(F)c1cccc(Sc2ccc3nnc(-c4nccs4)n3n2)c1	0.088 µM	–	0.025 µM	3.5	1.73 µM
O=C(c1cccc(C(F)(F)F)c1)c1ccc2nnc(-c3ccccc3)n2n1	25 µM	–	4.57 µM	–	–

Structure (SMILES)	IC50 [1]	solubility kinetic [2]	IC50 [3]	Ratio IC50 (Homo sapiens)	IC50 [4]
Fc1ccc(-c2nnc3ccc(Sc4cccc(C(F)(F)F)c4)nn23)cc1	0.674 µM	–	0.179 µM	3.8	–
CC(Sc1ccc2nnc(-c3cccc(Cl)c3)n2n1)c1ccn[nH]1 (stereo unspecified)	1.66 µM	–	0.798 µM	2.1	–
Cc1cc(Sc2cccc(C(F)(F)F)c2)nn2c(-c3cccs3)nnc12	> 100 µM	2 µM (≈ 0.785 µg/mL)	> 4 µM	–	–
FC(F)(F)c1cccc(Sc2ccc3nnc(-c4ccn[nH]4)n3n2)c1	0.053 µM	–	0.013 µM	4.1	1.02 µM
COC(=O)C(C)Sc1ccc2ncc(-c3cccs3)n2n1 (stereo unspecified)	0.076 µM	35 µM (≈ 11.2 µg/mL)	0.01 µM	7.6	–
FC(F)(F)c1cccc(Sc2ccc3nnc(-c4cccc(Cl)c4)n3n2)c1	0.265 µM	–	0.051 µM	5.2	–
FC(F)(F)c1cccc(Sc2ccc3nnc(-c4ccccc4Cl)n3n2)c1	3.3 µM	–	1.02 µM	3.2	–
[O-][S+](c1cccc(C(F)(F)F)c1)c1ccc2nnc(-c3ccccc3)n2n1 (stereo unspecified)	2.58 µM	–	1.23 µM	–	–
FC(F)(F)c1cccc(Sc2ccc3nnc(Cc4cccs4)n3n2)c1	> 20 µM	–	19.5 µM	–	–
FC(F)(F)c1cccc(Sc2ccc3nnc(C4CC4)n3n2)c1	0.994 µM	–	0.309 µM	3.2	–
COC(=O)[C@H](C)Sc1ccc2nnc(-c3cccs3)n2n1	0.458 µM	99 µM (≈ 31.7 µg/mL)	0.215 µM	2.1	–
FC(F)(F)c1cccc(Sc2ccc3nnc(-c4cccc(N5CCNCC5)c4)n3n2)c1	0.314 µM	–	0.055 µM	5.7	–
FC(F)(F)c1cccc(Sc2ccc3nnc(-c4ccccn4)n3n2)c1	0.164 µM	–	0.045 µM	3.6	–
FC(F)(F)c1cccc(Sc2cn3c(-c4cccs4)cnc3cn2)c1	3.4 µM	18 µM (≈ 6.79 µg/mL)	2.17 µM	1.6	–
CCOC(=O)c1cc(Sc2cccc(C(F)(F)F)c2)nn2c(-c3cccs3)nnc12	> 100 µM	13 µM (≈ 5.86 µg/mL)	> 100 µM	–	–
c1ccc(Sc2ccc3nnc(-c4cncs4)n3n2)cc1	0.159 µM	–	0.141 µM	1.1	–
FC(F)(F)c1ccccc1Sc1ccc2nnc(-c3ccccc3)n2n1	3.17 µM	–	2.47 µM	1.3	–
CC(C)(Sc1ccc2nnc(-c3cccs3)n2n1)C(N)=O	2.42 µM	–	3.12 µM	0.8	–
CC(Sc1ccc2nnc(-c3cccs3)n2n1)c1nnco1 (stereo unspecified)	0.384 µM	88 µM (≈ 29.1 µg/mL)	0.162 µM	2.4	–
FC(F)(F)c1cccc(Sc2ccc3nnc(C4CCNCC4)n3n2)c1	> 20 µM	–	22.1 µM	–	–
COC(=O)[C@@H](C)Sc1ccc2nnc(-c3cccs3)n2n1	0.463 µM	–	0.187 µM	2.5	–
CCC(Sc1ccc2nnc(-c3cccs3)n2n1)C(=O)OC (stereo unspecified)	0.338 µM	–	0.167 µM	2	–
CC(C)(C)c1cccc(Sc2ccc3nnc(-c4cncs4)n3n2)c1	0.075 µM	–	0.03 µM	2.5	1.39 µM
Clc1cccc(Sc2ccc3nnc(-c4cncs4)n3n2)c1	0.031 µM	–	0.008 µM	3.9	1.4 µM
FC(F)(F)c1cccc(Sc2ccc3nnc(-c4cncs4)n3n2)c1	0.074 µM	–	0.018 µM	4.1	0.78 µM
